Test results: ChEMBL document CHEMBL1145538, “In vitro inhibition of Streptococcus mutans biofilm formation on hydroxyapatite by subinhibitory concentrations of anthraquinones” (2007)
In brackets after ≈: the same amount, converted by molar mass. Activity calls are given as the source filed them. No cut-off for these calls is given here.

Experiments:
Streptococcus mutans [1] = test: Activity against planktonic Streptococcus mutans LMG 14558; type: functional
Procedure, shortened: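 S. mutans LMG 14558T, routinely grown in BHI broth at 37°C, was tested against planktonic cells by broth microdilution in 96-well microtiter plates to give the MIC in μg/ml. The modified microdilution was also run with and without 1.5 mM glutathione, 0.025% (wt/vol) cysteine or 10 mM mannitol as ROS scavengers, including in chemically defined M1 medium.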

Streptococcus mutans [2] = test: Effect on Streptococcus mutans LMG 14558 assessed as inhibition of biofilm formation in modified Robbin's device at 5 ug/ml relative to BHIS control; type: functional
Procedure, shortened: (§1)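 S. mutans LMG 14558T grown at 37°C as biofilms on hydroxyapatite disks in modified Robbins' devices, in BHI plus 1% sucrose (BHIS) containing compound at the stated concentration. Biomass per disk is estimated by SYTO9 fluorescent staining and given as % of BHIS-only controls (avg ± SD). Significance by one-tailed independent-sample t test; P > 0.01 is not significant.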

Streptococcus mutans [3] = test: Effect on Streptococcus mutans LMG 14558 assessed as inhibition of biofilm formation in modified Robbin's device at 50 ug/ml relative to BHIS control; type: functional; procedure, shortened: as §1
Streptococcus mutans [4] = test: Decrease in membrane fluidity of Streptococcus mutans LMG 14558 using pyrene in BHI medium at 5 ug/ml relative to BHI control; type: functional; set-up: scale not given: the % may be the effect or the level left
Procedure, shortened: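 Relative membrane fluidity (lateral diffusion) of S. mutans LMG 14558T grown in BHI with or without 5 μg/ml compound, read as pyrene intermolecular excimer-to-monomer fluorescence intensity ratio at constant temperature. Relative fluidity F = (Ie/Im treated)/(Ie/Im untreated) × Fr, with untreated BHI-grown cells set to Fr = 1.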

Streptococcus mutans [5] = test: Effect on Streptococcus mutans LMG 14558 assessed as inhibition of biofilm formation in modified Robbin's device at 1333 ug/ml relative to BHIS control; type: functional; procedure, shortened: as §1
Streptococcus mutans [6] = test: Effect on Streptococcus mutans LMG 14558 assessed as inhibition of biofilm formation in modified Robbin's device at 0.1 ug/ml relative to BHIS control relative to BHIS control; type: functional; procedure, shortened: as §1
Streptococcus mutans [7] = test: Effect on Streptococcus mutans LMG 14558 assessed as inhibition of biofilm formation in modified Robbin's device at 1200 ug/ml relative to BHIS control; type: functional; procedure, shortened: as §1
Streptococcus mutans [8] = test: Susceptibility of Streptococcus mutans LMG 14558 in BHIS medium assessed as increase in biofilm formation at 5 ug/ml in presence of 0.025% cysteine; type: functional, organism-based
Streptococcus mutans [9] = test: Effect on Streptococcus mutans LMG 14558 assessed as inhibition of biofilm formation in modified Robbin's device at 2 ug/ml relative to BHIS control; type: functional; procedure, shortened: as §1
Streptococcus mutans [10] = test: Effect on Streptococcus mutans LMG 14558 assessed as inhibition of biofilm formation in modified Robbin's device at 1 ug/ml relative to BHIS control; type: functional; procedure, shortened: as §1
Streptococcus mutans [11] = test: Effect on Streptococcus mutans LMG 14558 assessed as inhibition of biofilm formation in modified Robbin's device at 0.5 ug/ml relative to BHIS control; type: functional; procedure, shortened: as §1

| Compound | MIC (Streptococcus mutans [1]) | inhibition at 5 µg/mL (Streptococcus mutans [2]) | further results |
| --- | --- | --- | --- |
| Cc1c(C(=O)O)c(O)cc2c1C(=O)c1c(O)c([C@@H]3O[C@H](CO)[C@@H](O)[C@H](O)[C@H]3O)c(O)c(O)c1C2=O [CARMINIC ACID] | > 250 µg/mL | 66.5% | – |
| O=C1c2ccc(O)cc2C(=O)c2ccc(O)cc21 [ANTHRAFLAVICACID] | 250 µg/mL (≈ 1040 µM) | 98.2% | – |
| O=C1c2cccc(O)c2C(=O)c2c(O)cc(CO)cc21 [ALOE-EMODIN] | > 250 µg/mL | – | inhibition at 50 µg/mL (Streptococcus mutans [3]): 99.2% |
| Cc1cc(O)c2c(=O)c3c(O)cc(O)c4c5c(O)cc(O)c6c(=O)c7c(O)cc(C)c8c1c2c(c34)c(c78)c65 [HYPERICIN] | 250 µg/mL (≈ 496 µM) | 47.8% | Activity (Streptococcus mutans [4]): 35.6% |
| O=C(O)c1cc(O)c2c(c1)C(C1c3cccc(O)c3C(=O)c3c(O)cc(C(=O)O)cc31)c1cccc(O)c1C2=O (stereo not given) [SENNIDIN A] | > 250 µg/mL | 83.7% | – |
| Cc1cc(O)c2c(c1)C(=O)c1cccc(O)c1C2=O [CHRYSOPHANOL] | 250 µg/mL (≈ 983 µM) | 75% | – |
| O=C1c2cccc(O)c2C(=O)c2c(O)cccc21 [DANTHRON] | 250 µg/mL (≈ 1040 µM) | 91.3% | – |
| COc1cc(O)c2c(c1)C(=O)c1cc(C)cc(O)c1C2=O [PHYSCION] | > 250 µg/mL | 120% | – |
| O=C(O)c1cc(O)c2c(c1)C(=O)c1cccc(O)c1C2=O [RHEIN] | 10 µg/mL (≈ 35.2 µM) | 75.2% | – |
| Oc1cc(Cl)ccc1Oc1ccc(Cl)cc1Cl [TRICLOSAN] | 16 µg/mL (≈ 55.3 µM) | 78.1% | inhibition at 1333 µg/mL (Streptococcus mutans [5]): 10.9% |
| N=C(NCCCCCCNC(=N)NC(=N)Nc1ccc(Cl)cc1)NC(=N)Nc1ccc(Cl)cc1 [CHLORHEXIDINE] | 2 µg/mL (≈ 3.96 µM) | – | inhibition at 0.1 µg/mL (Streptococcus mutans [6]): 104%; inhibition at 1200 µg/mL (Streptococcus mutans [7]): 34.5% |
| O=C1c2ccccc2C(=O)c2c(O)ccc(O)c21 [QUINIZARIN] | 250 µg/mL (≈ 1040 µM) | 80% | – |
| Cc1cc(O)c2c(c1)C(=O)c1cc(O)cc(O)c1C2=O [EMODIN] | > 250 µg/mL | 10.9% | Activity (Streptococcus mutans [4]): 21.2%; Activity (Streptococcus mutans [8]): inactive; inhibition at 2 µg/mL (Streptococcus mutans [9]): 52.1%; inhibition at 1 µg/mL (Streptococcus mutans [10]): 79%; inhibition at 0.5 µg/mL (Streptococcus mutans [11]): 85.7%; inhibition at 0.1 µg/mL (Streptococcus mutans [6]): 101% |
